Bioassay records as filed in PubChem BioAssay.
TRPC4 inh: inhibitors of mouse TRPC4 channel, primary screen, Fluo4 calcium, HEK293 TRPC4beta/mu-opioid cells; Short transient receptor potential channel 4 (Mus musculus), Q9QUQ5; DAMGO-evoked Fluo4 calcium flux; stronger effect = lower value; B-score at 10 µM; actives 0.39% (n = 300,000); AID 2247, 2010;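 active = B-score over 3 SD under the library average, no early fluorescence shift, positive overall ratio signal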
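Assay system: TRPC4beta/mu-opioid receptor HEK293 cell line; compound dosing: single concentration per test compound; detection: Fluo4 Ca2+ flux fluorescence; evaluation: per-well B score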
TRPC4 PAM: positive allosteric modulators of TRPC4, primary screen, cell-based, mouse TRPC4beta, HEK293 mu-opioid, Fluo-4 calcium; actives 0.42% (n = 310,000); AID 2227, 2009; B-score at 10 µM; DAMGO EC20, Fluo-4 Ca2+ flux; stronger effect = higher value; Short transient receptor potential channel 4 (Mus musculus), Q9QUQ5;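 active = B-score of calcium response area above 5 SD of library B-scores, with initial fluorescence ratio within 5 SD of library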;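 also: B-score of integrated fluorescence ratio over time as area under calcium response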
TRPC6 inhibitor: mouse TRPC6 channel inhibitors, primary screen, cell-based, HEK293, membrane potential dye. actives 1.1% (n = 310,000). Short transient receptor potential channel 6 (Mus musculus), Q61143. AID 2553, 2010. B-score at 10 µM. ACh-evoked depolarization; stronger effect = lower value;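 active = B-score under library mean minus 3 SD, initial fluorescence not abnormally high, positive integrated signal ratio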;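 also: B-score derived from integrated fluorescence ratio over the kinetic read; more negative B-score means stronger inhibition of depolarization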
TRPC6 activator: mouse TRPC6 channel activators, primary screen, cell-based, HEK293, membrane potential dye; B-score at 10 µM; actives 0.13% (n = 310,000); HEK293-TRPC6 membrane potential dye fluorescence; stronger effect = higher value; Short transient receptor potential channel 6 (Mus musculus), Q61143;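 active = B-score of the integrated fluorescence ratio above library mean plus 3 SD, and starting fluorescence ratio within library mean plus 5 SD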;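 also: higher score means more depolarization so channel activation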
TRPC4 act: activators of mouse TRPC4 channel, primary screen, Fluo4 calcium, HEK293 TRPC4beta/mu-opioid cells; Short transient receptor potential channel 4 (Mus musculus), Q9QUQ5; B-score at 10 µM; Fluo4 calcium fluorescence; stronger effect = higher value; actives 0.49% (n = 310,000);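 active = B-score above 5 SD of library B-scores, and initial fluorescence ratio not above library mean plus 5 SD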;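 also: positive B-score marks a calcium rise read as TRPC4 activation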
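system = HEK293 cells stably co-expressing mouse TRPC4beta and mu-opioid receptor | schedule = Fluo4 dye loading 45 min at room temperature, 110 s recording | measure = B-scored integrated calcium fluorescence ratio | signal = Fluo4 calcium-sensitive dye fluorescence, kinetic, 1 Hz baseline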
TRPC4 sel inh 2: mouse TRPC4 off-target activity of TRPC6 inhibitors, second screen | HEK293 TRPC4/MOR, membrane potential dye fluorescence; channel activated by saturating DAMGO dose | shares compounds with TRPC6 inhibitor | inhibition, % at 10 µM | actives 42% (n = 920);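 active = compounds whose fluorescence signal differed from control wells by over 3 SD, either direction, in both duplicate plates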
TRPC4 spec: mouse TRPC4 modulation by TRPC6 hits, confirmation, selectivity assay for TRPC6 inhibitor project, cell-based, HEK293 TRPC4/mu-opioid, membrane potential dye; activity change, negative = inhibition, % at 10 µM; membrane potential fluorescence; shares compounds with TRPC6 inhibitor; actives 61% (n = 920);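 active = rise or fall in signal beyond 3 SD of buffer-only wells in both replicate plates, either sign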;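 also: integrated kinetic ratio of fluorescence range over baseline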
HEK293 MPD ctr 2-1: nonspecific membrane potential effects, parental HEK293, confirmation, counter-screen for TRPC6 inhibitor project, cell-based, second counter screen; shares compounds with TRPC6 inhibitor; parental HEK293 membrane potential dye fluorescence; maximal acetylcholine challenge after compound addition; signal change vs control, % at 10 µM; actives 31% (n = 920); AID 2779, 2010;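 active = membrane potential signal moving either way by over 3 SD of the maximum-effect control, in both duplicate plates, meaning non-specific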
HEK293 MPD ctr-1: membrane potential modulation in parental HEK293, confirmation, counter-screen for TRPC6 inhibitor project, cell-based; shares compounds with TRPC6 inhibitor; parental HEK293 membrane potential dye fluorescence; membrane potential signal change, % at 10 µM; actives 60% (n = 920);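 active = membrane potential signal shifting up or down by more than 3 SD of buffer-only wells, on both duplicate plates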
HEK293 MPD ctr-2: parental HEK293 membrane potential modulation, confirmation, counter-screen for TRPC6 modulator project, cell-based | shares compounds with TRPC6 inhibitor | membrane potential dye fluorescence | membrane potential signal change, % at 10 µM | actives 51% (n = 2,400) | AID 488924, 2010;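 active = membrane potential signal moves up or down beyond 5 SD from buffer-only wells, on both duplicate plates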
HEK293 MPD ctr 2-2: second check of TRPC6 modulator effects in parental HEK293 cells. shares compounds with TRPC6 inhibitor. membrane potential dye fluorescence; after compound, maximal acetylcholine stimulation. inhibition, % at 10 µM. actives 14% (n = 2,400). AID 488926;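 active = membrane potential signal drops by more than 5 SD from the mean control signal, in both duplicate plates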;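 also: plate controls were acetylcholine ECmax control wells for no effect and buffer only wells for full effect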
TRPC4/MOR mod: TRPC4 modulation by TRPC6 hit compounds, confirmation, selectivity assay for TRPC6 modulator project, cell-based, HEK293 TRPC4/mu-opioid, membrane potential dye, mouse; shares compounds with TRPC6 inhibitor; percent change from control (negative = decrease, positive = increase), % at 10 µM; actives 69% (n = 2,400); membrane potential fluorescence; AID 488927, 2010;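 active = membrane potential signal moved up or down beyond 5 SD of buffer control wells, in both duplicate plates, actives on both sides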;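 also: plate controls were assay buffer wells for no effect and DAMGO maximal-effect wells for full effect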
TRPC4 ctr inh 2: second check of whether TRPC6 modulators also affect mouse TRPC4. shares compounds with TRPC6 inhibitor. inhibition, % at 10 µM. actives 55% (n = 2,400). HEK293 TRPC4/mu-opioid, membrane potential dye fluorescence; stimulated with maximal-effect DAMGO. AID 488928;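 active = drop in membrane potential signal beyond 5 SD of the control wells in both duplicate plates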;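 also: TRPC4 counter screen for TRPC6 hits run under conditions tuned for TRPC6 not TRPC4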
TRPC6 block conf: mouse TRPC6 channel inhibitors, confirmation, HEK293 cells, membrane potential dye, duplicate; shares compounds with TRPC6 inhibitor; ACh-evoked depolarization; inhibition, % at 10 µM; actives 43% (n = 3,300); AID 488960, 2010;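 active = fluorescence ratio falls more than 5 SD below the full-stimulation control mean, in both duplicate runs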;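 also: integrated fluorescence ratio of peak minus minimum over baseline after agonist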
TRPC6 act confirm: mouse TRPC6 channel activators, confirmation, HEK293 cells, membrane potential dye, duplicate. activation, % at 10 µM. HEK293-TRPC6 membrane potential dye fluorescence, FDSS. shares compounds with TRPC6 inhibitor. actives 11% (n = 2,800);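 active = ratio signal rise beyond 5 SD above unstimulated control wells' mean, seen in both duplicate runs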;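 also: plate controls were buffer EC0 wells for no effect and acetylcholine ECmax response for full effect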
Starred values were filed as active, the others as inactive; i = inactive; . = no result shown. Shown are actives, neighbours in structure and some others; about 2.3% of the full set was active somewhere.

SMILES	TRPC4 inh	TRPC4 PAM	TRPC6 inhibitor	TRPC6 activator	TRPC4 act	HEK293 MPD ctr-2	HEK293 MPD ctr 2-2	TRPC4/MOR mod	TRPC4 ctr inh 2	TRPC6 block conf	TRPC6 act confirm	others
COc1cc2c(cc1OC)-c1c(OC)c(OC)cc3c1[C@H](C2)[N+](C)(C)CC3	i	i	-8.59*	i	i	-404.5%*	63.0%*	-69.0%*	63.5%*	59.5%*	i
Cc1cccc(CNCCc2c[nH]c3ccccc23)c1	i	i	i	i	i	.	.	.	.	.	.
CC1CCCCN1Cc1ccc(Cl)nc1 (centres undefined)	i	i	i	i	i	.	.	.	.	.	.
CC(Cc1ccccc1Sc1ccccc1O)N(C)C (centres undefined)	-7*	i	-9.38*	i	i	.	.	.	.	i	.	TRPC4 sel inh 2=37.0%*;TRPC4 spec=54.9%*;HEK293 MPD ctr 2-1=i;HEK293 MPD ctr-1=12.4%*
Cc1cc(Cl)ccc1C(=O)C1CCCN(C2CCSCC2)C1 (centres undefined)	i	i	-5.76*	i	i	174.0%*	i	31.5%*	i	i	.
CCNc1cc(N2CCNCC2)ccc1[N+](=O)[O-]	i	35*	-5.69*	i	i	-214.5%*	i	-34.5%*	37.5%*	i	i
Cc1[nH]c2ccccc2c1CCCNC1CCCCC1	i	i	-5.66*	i	i	i	i	i	44.0%*	i	i
CC/C(=N\Nc1ccccc1)c1c(O)n(-c2ccc(OC)cc2)c(=O)[nH]c1=O	i	i	i	i	i	.	.	.	.	.	.
CCCCCSc1cc(O)c(C(CNC)C(C)C)cc1OC (centres undefined)	i	i	i	i	i	.	.	.	.	.	.
CN1CCC(O)(c2cccs2)C(C(=O)c2cccs2)C1 (centres undefined)	i	i	i	i	i	.	.	.	.	.	.
Cc1ccc(C(=O)NC(O)C(Cl)(Cl)Cl)cc1 (centres undefined)	i	i	i	i	i	.	.	.	.	.	.
Cc1cc(C)[n+](CCCC[n+]2c(C)cc(C)cc2C)c(C)c1	i	i	-8.89*	i	i	-437.5%*	98.5%*	-70.5%*	59.0%*	66.0%*	i
Cc1ccc2cc(CNCCc3ccccc3C)c(=O)[nH]c2c1	i	i	-5.12*	i	i	i	i	i	77.5%*	45.5%*	i
Cc1cccc(CCNCc2cc3cccc(C)c3[nH]c2=O)c1	i	i	-10.1*	i	i	.	.	.	.	102.4%*	i	TRPC4 sel inh 2=15.0%*;TRPC4 spec=-12.9%*;HEK293 MPD ctr 2-1=25.0%*;HEK293 MPD ctr-1=i
c1ccc2c(N3CCNCC3)cccc2c1	i	i	i	i	i	.	.	.	.	.	.
CC[N+]12CCC(CC1)C(C(O)(c1ccccc1)c1ccccc1)C2 (centres undefined)	i	i	-6.02*	i	i	i	i	i	i	81.5%*	i
O=C1NC(=S)NC(=O)C1=Cc1ccc(Br)s1	i	i	i	i	i	.	.	.	.	.	.
CC(Cc1ccccc1)[n+]1cc(/N=C(\[O-])N(C)C)on1 (centres undefined)	i	i	i	i	i	.	.	.	.	.	.
Oc1ccccc1C1NCc2ccccc2-n2cccc21 (centres undefined)	i	i	i	i	i	.	.	.	.	.	.
NCCNc1ccc([N+](=O)[O-])c2cccnc12	i	10*	-5.25*	i	70*	-231.5%*	i	-31.0%*	50.5%*	43.0%*	i
CCOC(=O)C1=C(C)OC(N)=C(C#N)C12C(=O)N(C)c1ccccc12 (centres undefined)	i	i	i	i	i	.	.	.	.	.	.
O=[N+]([O-])c1ccc(N2CCCNCC2)c2ncccc12	i	i	-11.3*	i	138*	-444.5%*	110.5%*	-51.5%*	79.0%*	96.5%*	i
COc1cccc(OCc2cc(C(=O)N3C[C@H]4C[C@@H](C3)c3cccc(=O)n3C4)no2)c1	i	i	i	i	i	.	.	.	.	.	.
COc1ccc(CNC(=O)CCC(=O)N2C[C@H]3C[C@H](C2)c2cccc(=O)n2C3)cc1	i	i	i	i	i	.	.	.	.	.	.
COc1ccccc1CN1CCCC(C(=O)c2ccccc2SC)C1 (centres undefined)	i	i	i	i	i	.	.	.	.	.	.
